For one experiment, the system named is Nakaseomyces glabratus. Briefly: Antifungal activity against Candida glabrata at 25 degC after 48 hrs by agar well diffusion assay. It counts as functional. Put shortly:
(§1)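 Yeast suspensions of 10^7 CFU/mL were swabbed onto Sabouraud Dextrose Agar and dried about 40 min at 35 °C. Compounds were dissolved in DMSO (2.5 mg/ml initial) and diluted two-fold in DMSO, then loaded into 6 mm wells. Plates: 2 h pre-incubation at 25 °C, then 48 h at 25 °C. MIC read as the lowest concentration inhibiting growth around the well, in duplicate. The C. albicans clinical isolate came from a hospitalized patient at Eskisehir Osmangazi University hospital; the standard strain came from a culture collection.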
In general terms: In agar diffusion tests the substance spreads into inoculated agar from a disc or well.

The next experiment deals with Enterococcus. Briefly: Antibacterial activity against vancomycin-resistant Enterococcus species at 37 degC after 24 hrs by agar well diffusion assay. It counts as functional, organism-based. Put shortly: (§2)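 Bacteria kept on Nutrient Agar slants at 4 °C and subcultured before use. Suspensions of 10^8 CFU/mL were swabbed onto Nutrient Agar and the plates dried 40 min at 35 °C. Compounds were dissolved in DMSO starting at 2.5 mg/ml, serially diluted two-fold, and loaded into 6 mm wells. Plates were pre-incubated 2 h at 25 °C, then 24 h at 37 °C. Inhibition zones were read and the MIC taken as the lowest inhibiting concentration. Duplicates were run.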

Experiment [1] relates to Staphylococcus aureus. Briefly: Antibacterial activity against methicillin-resistant Staphylococcus aureus at 37 degC after 24 hrs by agar well diffusion assay. It counts as functional. Put shortly:
as §2

In experiment [2] the test system is Candida albicans. Briefly: Antifungal activity against Candida albicans ESOGU at 25 degC after 48 hrs by agar well diffusion assay. It counts as functional. Put shortly: as §1
The test system of experiment [3] is Candida albicans. Briefly: Antifungal activity against Candida albicans at 25 degC after 48 hrs by agar well diffusion assay. Type of experiment: functional. The method, boiled down: as §1
Experiment [4] relates to Staphylococcus aureus. Briefly: Antibacterial activity against Staphylococcus aureus at 37 degC after 24 hrs by agar well diffusion assay. It counts as functional. Put shortly: (§3)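 Compounds dissolved in DMSO at 2.5 mg/ml initial concentration, then serially diluted two-fold in DMSO. Nutrient Agar plates were swabbed with 10^8 CFU/mL bacteria and dried about 40 min at 35 °C. Solution was placed in 6 mm wells, then 2 h pre-incubation at 25 °C and 24 h at 37 °C. MIC is the lowest concentration giving a growth-inhibition zone around the well. Duplicate.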

The test system of another experiment is Candida parapsilosis. Briefly: Antifungal activity against Candida parapsilosis at 25 degC after 48 hrs by agar well diffusion assay. Type of experiment: functional. Conditions: for MIC: Lodderomyces parapsilosis. The method, boiled down: as §1
The subject of another experiment is Candida tropicalis. Briefly: Antifungal activity against Candida tropicalis at 25 degC after 48 hrs by agar well diffusion assay. It counts as functional. Put shortly:
as §1

The next experiment has as its system Escherichia coli. Briefly: Antibacterial activity against Escherichia coli at 37 degC after 24 hrs by agar well diffusion assay. Type of experiment: functional, organism-based. The method, boiled down: as §3
The subject of a further experiment is Pseudomonas aeruginosa. Briefly: Antibacterial activity against Pseudomonas aeruginosa at 37 degC after 24 hrs by agar well diffusion assay. Type of experiment: functional, organism-based. The method, boiled down:
as §3

Activity and MIC data for 13 compounds are collected here from ChEMBL document CHEMBL3232750, “Synthesis, structure-activity relationships, and in vitro antibacterial and antifungal activity evaluations of novel pyrazole carboxylic and dicarboxylic acid derivatives” (2014).

Usually MIC stands for the smallest concentration in the dilution series that meets the test's criterion for growth inhibition. Read a high MIC as weaker potency.

In brackets after ≈: the same amount, converted by molar mass. Activity calls are given as the source filed them.

Consider `Cc1ccc(NC(=O)c2nn(-c3cccc([N+](=O)[O-])c3)c(-c3ccccc3)c2C(=O)Nc2ccc(C)cc2)cc1`, for which the outcome in the experiment with Nakaseomyces glabratus, in the experiment with Enterococcus, in the experiment with Staphylococcus aureus [1], with Candida albicans [2], in the experiment on Staphylococcus aureus [4] and with Candida parapsilosis was inactive. The outcome in the experiment with Candida tropicalis, in the experiment with Escherichia coli and in the experiment with Pseudomonas aeruginosa was inactive. In the experiment on Candida albicans [3], this compound came in with an MIC of 25 µg/mL (≈ 47 µM).

On to `Cc1cccc(NC(=O)c2nn(-c3cccc([N+](=O)[O-])c3)c(-c3ccccc3)c2C(=O)Nc2cccc(C)c2)c1`, for which the result in the experiment on Nakaseomyces glabratus, with Enterococcus, with Staphylococcus aureus [1], in the experiment on Candida albicans [2], with Candida albicans [3] and in the experiment on Staphylococcus aureus [4] was inactive. Further, the result in the experiment with Candida parapsilosis, in the experiment on Candida tropicalis, with Escherichia coli and in the experiment on Pseudomonas aeruginosa was inactive.

In the case of `O=C(Nc1cccc(C(F)(F)F)c1)c1nn(-c2cccc([N+](=O)[O-])c2)c(-c2ccccc2)c1C(=O)Nc1cccc(C(F)(F)F)c1`, the outcome in the experiment on Nakaseomyces glabratus, in the experiment with Enterococcus, with Staphylococcus aureus [1], with Candida albicans [2], in the experiment with Staphylococcus aureus [4] and in the experiment on Candida parapsilosis was inactive. Further, the result in the experiment on Candida tropicalis, in the experiment on Escherichia coli and in the experiment on Pseudomonas aeruginosa was inactive. In addition, it took 50 µg/mL (≈ 78.2 µM) to inhibit growth in the experiment on Candida albicans [3] (MIC).

Turning to `O=C(Nc1ccccc1C(F)(F)F)c1nn(-c2cccc([N+](=O)[O-])c2)c(-c2ccccc2)c1C(=O)Nc1ccccc1C(F)(F)F`, the outcome with Nakaseomyces glabratus, in the experiment with Enterococcus, in the experiment on Staphylococcus aureus [1], with Staphylococcus aureus [4], in the experiment with Candida parapsilosis and in the experiment on Candida tropicalis was inactive. Besides, the result with Escherichia coli and with Pseudomonas aeruginosa was inactive. Also, the results for the MIC against Candida albicans [2] and in the experiment on Candida albicans [3] were 50 µg/mL (≈ 78.2 µM) and 25 µg/mL (≈ 39.1 µM), respectively.

Regarding `O=C(Nc1ccc(F)cc1)c1nn(-c2cccc([N+](=O)[O-])c2)c(-c2ccccc2)c1C(=O)Nc1ccc(F)cc1`, the outcome in the experiment with Nakaseomyces glabratus, in the experiment on Enterococcus, with Staphylococcus aureus [1], with Candida albicans [2], in the experiment with Staphylococcus aureus [4] and in the experiment with Candida parapsilosis was inactive. In addition, the outcome in the experiment with Candida tropicalis, in the experiment on Escherichia coli and in the experiment with Pseudomonas aeruginosa was inactive. This compound returned an MIC against Candida albicans [3] of 25 µg/mL (≈ 46.3 µM).

With `CCNC(=S)NC(=O)c1nn(-c2cccc([N+](=O)[O-])c2)c(-c2ccccc2)c1C(=O)NC(=S)NCC`, the outcome with Nakaseomyces glabratus, in the experiment on Enterococcus, in the experiment on Staphylococcus aureus [1], in the experiment on Staphylococcus aureus [4], in the experiment on Candida parapsilosis and in the experiment on Candida tropicalis was inactive. The result with Escherichia coli and with Pseudomonas aeruginosa was inactive. In addition, the MIC against Candida albicans [2] and against Candida albicans [3] was 25 µg/mL (≈ 47.6 µM) throughout.

Consider `O=C(Nc1ccc(C(F)(F)F)cc1)c1nn(-c2cccc([N+](=O)[O-])c2)c(-c2ccccc2)c1C(=O)Nc1ccc(C(F)(F)F)cc1`, for which the outcome with Nakaseomyces glabratus, in the experiment on Enterococcus, in the experiment with Staphylococcus aureus [1], in the experiment on Candida albicans [2], in the experiment on Staphylococcus aureus [4] and in the experiment with Candida parapsilosis was inactive. Besides, the result in the experiment with Candida tropicalis, in the experiment with Escherichia coli and with Pseudomonas aeruginosa was inactive. The same compound returned a minimum inhibitory concentration (MIC) in the experiment with Candida albicans [3] of 50 µg/mL (≈ 78.2 µM).

For `O=C(O)c1cnn(-c2cccc([N+](=O)[O-])c2)c1-c1ccccc1`, the result in the experiment with Nakaseomyces glabratus, with Enterococcus, in the experiment on Candida albicans [2], in the experiment on Candida parapsilosis, with Candida tropicalis and with Escherichia coli was inactive. The result in the experiment on Pseudomonas aeruginosa was inactive. For the same compound, the minimal inhibitory concentration (MIC) in the experiment on Staphylococcus aureus [1] came to 25 µg/mL (≈ 80.8 µM); against Candida albicans [3], 25 µg/mL (≈ 80.8 µM); in the experiment with Staphylococcus aureus [4], 50 µg/mL (≈ 162 µM).

For the compound `CCOC(=O)c1c(C(=O)Nc2ccccc2F)nn(-c2cccc([N+](=O)[O-])c2)c1-c1ccccc1`, the minimal inhibitory concentration (MIC) stood at 50 µg/mL (≈ 105 µM) against Nakaseomyces glabratus, 50 µg/mL (≈ 105 µM) in the experiment with Candida albicans [2] and 25 µg/mL (≈ 52.7 µM) against Candida albicans [3]. Moreover, the outcome in the experiment on Enterococcus, in the experiment on Staphylococcus aureus [1], in the experiment with Staphylococcus aureus [4], in the experiment with Candida parapsilosis, with Candida tropicalis and in the experiment with Escherichia coli was inactive. In addition, the result with Pseudomonas aeruginosa was inactive.

Regarding `O=c1[nH][nH]c(=O)c2c(-c3ccccc3)n(-c3cccc([N+](=O)[O-])c3)nc12`, the result in the experiment on Nakaseomyces glabratus, in the experiment on Enterococcus, in the experiment on Staphylococcus aureus [1], in the experiment on Candida albicans [2], in the experiment with Staphylococcus aureus [4] and in the experiment with Candida parapsilosis was inactive. The result in the experiment with Candida tropicalis, in the experiment on Escherichia coli and in the experiment on Pseudomonas aeruginosa was inactive. The minimum inhibitory concentration (MIC) against Candida albicans [3] came out at 50 µg/mL (≈ 143 µM).

Turning to `CCOC(=O)c1c(C(=O)Nc2ccc(C(F)(F)F)cc2)nn(-c2cccc([N+](=O)[O-])c2)c1-c1ccccc1`, the outcome with Nakaseomyces glabratus, in the experiment with Enterococcus, in the experiment on Staphylococcus aureus [1], with Staphylococcus aureus [4], in the experiment on Candida parapsilosis and in the experiment on Candida tropicalis was inactive. Besides, the outcome in the experiment on Escherichia coli and in the experiment with Pseudomonas aeruginosa was inactive. Further, the MIC in the experiment on Candida albicans [2] and against Candida albicans [3] was 25 µg/mL (≈ 47.7 µM) in each case.

Regarding `O=C(Nc1ccc([N+](=O)[O-])cc1)c1nn(-c2cccc([N+](=O)[O-])c2)c(-c2ccccc2)c1C(=O)Nc1ccc([N+](=O)[O-])cc1`, the result in the experiment with Nakaseomyces glabratus, in the experiment on Enterococcus, in the experiment on Staphylococcus aureus [1], in the experiment with Staphylococcus aureus [4], in the experiment on Escherichia coli and in the experiment on Pseudomonas aeruginosa was inactive. The MIC with Candida albicans [2] came to 25 µg/mL (≈ 42.1 µM); in the experiment on Candida albicans [3], 25 µg/mL (≈ 42.1 µM); against Candida parapsilosis, 25 µg/mL (≈ 42.1 µM); in the experiment with Candida tropicalis, 50 µg/mL (≈ 84.2 µM).

With `O=C(Nc1cccc([N+](=O)[O-])c1)c1nn(-c2cccc([N+](=O)[O-])c2)c(-c2ccccc2)c1C(=O)Nc1cccc([N+](=O)[O-])c1`, the result in the experiment with Nakaseomyces glabratus, in the experiment on Enterococcus, in the experiment on Staphylococcus aureus [1], with Staphylococcus aureus [4], with Candida tropicalis and in the experiment on Escherichia coli was inactive. The result in the experiment on Pseudomonas aeruginosa was inactive. Also, the figures for the minimum inhibitory concentration (MIC) in the experiment with Candida albicans [2], against Candida albicans [3] and in the experiment with Candida parapsilosis were 25 µg/mL (≈ 42.1 µM), 25 µg/mL (≈ 42.1 µM) and 50 µg/mL (≈ 84.2 µM), respectively.
